Data from ChEMBL document CHEMBL1687930 (J Med Chem, 2011).
Calls of active or inactive are those of the source. The calls are words filed in the database; no cut-off is given here.

Columns and labels:
LLC-PK1 [1] = experiment: Growth inhibition of pig LLC-PK1 cells; format: functional; conditions: Sus scrofa
Summary of the method: (§1)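 Parental lines (MDCKII, LLC-PK1) and matched Pgp-overexpressing lines (MDCKII-MDR1, about 500-fold Pgp; L-MDR1, about 25000-fold Pgp) were tested with and without the Pgp inhibitor LY335979. Each experiment was run at least in triplicate, with 8 wells per concentration. GI50 came from a nonlinear four-parameter sigmoidal concentration-response fit.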

[2] = Growth inhibition of dog MDCK2-MDR1 cells overexpressing human P-glycoprotein; format: functional; conditions: Canis lupus familiaris, MDCK-II; summary of the method: as §1
[3] = Growth inhibition of dog MDCK2 cells; format: functional; conditions: Canis lupus familiaris, MDCK-II; summary of the method: as §1
MDCK-II = experiment: Ratio of GI50 for dog MDCK2-MDR1 cells overexpressing human P-glycoprotein to GI50 for dog MDCK2 cells; format: functional, Canis lupus familiaris
LLC-PK1 [4] = experiment: Growth inhibition of pig LLC-PK1 cells in presence of P-glycoprotein inhibitor LY335979; format: functional; conditions: Sus scrofa; summary of the method: as §1
[5] = target: T1, Kinesin-like protein KIF11 (Homo sapiens, UniProt P52732); experiment: Inhibition of untagged human Eg5 basal ATPase activity; conditions: read-out: Ki(app)
T1 sequence (P52732 whole entry): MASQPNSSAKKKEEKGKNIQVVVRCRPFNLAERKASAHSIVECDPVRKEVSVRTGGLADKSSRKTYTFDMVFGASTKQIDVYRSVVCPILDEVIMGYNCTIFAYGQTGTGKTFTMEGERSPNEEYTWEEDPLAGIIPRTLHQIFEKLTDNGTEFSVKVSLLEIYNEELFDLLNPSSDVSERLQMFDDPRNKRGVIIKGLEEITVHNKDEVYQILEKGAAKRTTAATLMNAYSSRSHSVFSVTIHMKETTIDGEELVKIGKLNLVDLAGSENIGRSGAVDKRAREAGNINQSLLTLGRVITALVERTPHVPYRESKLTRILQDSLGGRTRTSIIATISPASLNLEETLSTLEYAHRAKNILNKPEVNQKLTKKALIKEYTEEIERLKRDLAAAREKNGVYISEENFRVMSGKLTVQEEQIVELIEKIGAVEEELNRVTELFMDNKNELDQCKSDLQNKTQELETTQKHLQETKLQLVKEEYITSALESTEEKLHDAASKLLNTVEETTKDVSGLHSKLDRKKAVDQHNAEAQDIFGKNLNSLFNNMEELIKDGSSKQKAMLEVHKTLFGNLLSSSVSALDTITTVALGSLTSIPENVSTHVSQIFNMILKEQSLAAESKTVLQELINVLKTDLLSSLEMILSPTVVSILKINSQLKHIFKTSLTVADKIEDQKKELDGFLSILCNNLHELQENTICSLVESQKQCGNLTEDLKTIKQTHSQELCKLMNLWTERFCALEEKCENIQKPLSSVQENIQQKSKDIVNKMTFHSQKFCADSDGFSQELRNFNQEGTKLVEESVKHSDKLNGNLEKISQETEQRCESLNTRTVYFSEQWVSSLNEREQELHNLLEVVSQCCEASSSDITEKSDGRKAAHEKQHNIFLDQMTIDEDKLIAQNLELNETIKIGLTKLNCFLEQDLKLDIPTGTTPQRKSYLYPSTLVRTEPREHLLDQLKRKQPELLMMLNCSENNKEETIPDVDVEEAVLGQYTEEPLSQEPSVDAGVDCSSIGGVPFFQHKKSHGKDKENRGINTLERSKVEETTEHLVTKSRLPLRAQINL

[6] = Growth inhibition of dog MDCK2-MDR1 cells overexpressing human P-glycoprotein in presence of P-glycoprotein inhibitor LY335979; format: functional; conditions: Canis lupus familiaris, MDCK-II; summary of the method: as §1
[7] = Growth inhibition of pig L-MDR1 cells overexpressing human P-glycoprotein; format: functional; conditions: Sus scrofa; summary of the method: as §1
LLC-PK1 [8] = experiment: Ratio of GI50 for pig L-MDR1 cells overexpressing human P-glycoprotein to GI50 for pig LLC-PK1 cells; format: functional, Sus scrofa
Summary of the method: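 MDR ratio is the GI50 in L-MDR1 cells (Pgp-overexpressing) divided by the GI50 in parental LLC-PK1 cells. Each GI50 came from growth inhibition run at least in triplicate, with 8 wells per concentration, fitted by a four-parameter sigmoidal model.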

[9] = target: T1, Kinesin-like protein KIF11; experiment: Inhibition of untagged human Eg5 microtubule-stimulated ATPase activity
[10] = Growth inhibition of pig L-MDR1 cells overexpressing human P-glycoprotein in presence of P-glycoprotein inhibitor LY335979; format: functional; conditions: Sus scrofa; summary of the method: as §1
[11] = Growth inhibition of dog MDCK2 cells in presence of P-glycoprotein inhibitor LY335979; format: functional; conditions: Canis lupus familiaris, MDCK-II; summary of the method: as §1
[12] = target: T2, Kinesin-like protein KIF11 (Homo sapiens) (UniProt P52732); experiment: Binding affinity to Eg5 at 2 mM by crystallography
T2 sequence (whole entry): T1 sequence (P52732 whole entry)

[13] = target: T2, Kinesin-like protein KIF11 (Homo sapiens); experiment: Inhibition of untagged human Eg5 basal ATPase activity
[14] = target: T2, Kinesin-like protein KIF11 (Homo sapiens); experiment: Inhibition of untagged human Eg5 microtubule-stimulated ATPase activity

SMILES | GI50 (LLC-PK1 [1]) [nM] | GI50 [2] [nM] | GI50 [3] [nM] | RatioGI50 (MDCK-II) | GI50 (LLC-PK1 [4]) [nM] | Ki [5] [nM] | GI50 [6] [nM] | GI50 [7] [µM] | RatioGI50 (LLC-PK1 [8]) | IC50 [9] [nM] | GI50 [10] [nM] | GI50 [11] [nM] | Activity [12] | inhibition [13] | inhibition [14]
N[C@@H](CSC(c1ccccc1)(c1ccccc1)c1ccc(Br)cc1)C(=O)O | 3200 | 670 | 250 | 2.7 | 2120 | < 50 | 210 | 6.78 | 2.1 | 26.8 | 2350 | 250 |  |  | 
Cc1ccc(C(SC[C@H](N)C(=O)O)(c2ccccc2)c2ccccc2)cc1 | 1050 | 350 | 90 | 3.8 | 1180 | < 50 | 120 | 3.83 | 3.7 | 61.7 | 490 | 80 |  |  | 
CC[C@]1(O)C[C@H]2CN(CCc3c([nH]c4ccccc34)[C@@](C(=O)OC)(c3cc4c(cc3OC)N(C=O)[C@H]3[C@@](O)(C(=O)OC)[C@H](OC(C)=O)[C@]5(CC)C=CCN6CC[C@]43[C@@H]65)C2)C1 [VINCRISTINE] | 30 | 107000 | 2650 | 40.3 |  |  | 340 | 2.1 | 70 |  |  | 430 |  |  | 
N[C@H](CSC(c1ccccc1)(c1ccccc1)c1ccccc1)C(=O)O | 940 | 3150 | 610 |  | 1070 |  | 780 | 36.6 |  |  | 4460 | 920 |  |  | 
CCC(C)C(SC[C@H](N)C(=O)O)(c1ccccc1)c1ccccc1 (mixture of isomers) |  |  |  |  |  |  |  |  |  | 549 |  |  | Active |  | 
N[C@@H](CSC(c1ccccc1)(c1ccccc1)c1ccc(I)cc1)C(=O)O | 330 | 330 | 100 | 3.4 | 440 | < 50 | 180 | 9.17 | 27.6 | 19.3 | 610 | 110 |  |  | 
N[C@@H](CSC(c1ccccc1)(c1ccccc1)c1ccc(C(F)(F)F)cc1)C(=O)O | 1000 | 670 | 320 | 2.1 | 510 | < 50 | 270 | 8.02 | 8 | 116 | 1020 | 330 |  |  | 
CC(C)(C)c1ccc(C(SC[C@H](N)C(=O)O)(c2ccccc2)c2ccccc2)cc1 | 4280 | 19500 | 2860 | 6.8 | 5410 | 429 | 3010 |  | >12.5 | 1240 | 13500 | 2480 |  |  | 
N[C@@H](CSC(c1ccccc1)(c1ccccc1)c1ccc(-c2ccccc2)cc1)C(=O)O | 77800 | 68500 | 22700 | 3 | 75600 | 1350 | 24500 |  |  | 1970 | 110000 | 20000 |  |  | 
CCc1ccc(C(SC[C@H](N)C(=O)O)(c2ccccc2)c2ccccc2)cc1 | 340 | 560 | 230 | 2.4 | 300 | < 50 | 170 | 10.8 | 31.8 | 55.4 | 160 | 290 |  |  | 
CSc1ccc(C(SC[C@H](N)C(=O)O)(c2ccccc2)c2ccccc2)cc1 | 340 | 410 | 110 | 3.7 | 300 | < 50 | 210 | 11.8 | 35.1 | 21.8 | 670 | 110 |  |  | 
CCC(CC)C(SC[C@H](N)C(=O)O)(c1ccccc1)c1ccccc1 |  |  |  |  |  | 302 |  |  |  | 1630 |  |  |  |  | 
N[C@@H](CSC(c1ccccc1)(c1ccccc1)c1cccs1)C(=O)O |  |  |  |  |  | 58300 |  |  |  | 41700 |  |  |  |  | 
N[C@@H](CSC(c1ccccc1)(c1ccccc1)c1ccc(Cl)cc1)C(=O)O | 2110 | 560 | 280 | 2 | 2450 | < 50 | 270 | 6.21 | 2.9 | 53.3 | 1610 | 330 | Active |  | 
N[C@@H](CSC(c1ccccc1)(c1ccccc1)c1ccccc1)C(=O)O [S-TRITYL-L-CYSTEINE] | 1060 | 2300 | 860 |  | 1110 |  | 580 | 33 |  |  | 3020 | 890 |  |  | 
CCCCC(SC[C@H](N)C(=O)O)(c1ccccc1)c1ccccc1 |  |  |  |  |  | < 50 |  |  |  | 319 |  |  |  |  | 
CN(C)[C@@H](CSC(c1ccccc1)(c1ccccc1)c1ccccc1)C(=O)O |  |  |  |  |  |  |  |  |  |  |  |  |  | inactive | inactive
CC(C)C(SC[C@H](N)C(=O)O)(c1ccccc1)c1ccccc1 |  |  |  |  |  | 175 |  |  |  | 1150 |  |  |  |  | 
CCCCc1ccc(C(SC[C@H](N)C(=O)O)(c2ccccc2)c2ccccc2)cc1 |  |  |  |  |  | 84.2 |  |  |  | 93.3 |  |  |  |  | 
N[C@@H](CSC(c1ccccc1)(c1ccccc1)c1ccc(C2CCCCC2)cc1)C(=O)O | 47900 | 50800 | 24300 | 2.1 | 64900 | 3260 | 17900 |  |  | 1580 | 56800 | 17600 |  |  | 
N[C@@H](CSC(c1ccccc1)(c1ccccc1)c1ccc2ccccc2c1)C(=O)O | 160 | 190 | 60 | 3.1 | 180 | < 50 | 50 | 6.18 | 38.6 | 16.3 | 290 | 70 |  |  | 
CC(C)c1ccc(C(SC[C@H](N)C(=O)O)(c2ccccc2)c2ccccc2)cc1 | 1050 | 2750 | 780 | 3.5 | 1510 | < 50 | 880 | 36.7 | 34.8 | 144 | 1050 | 840 |  |  | 
CCCc1ccc(C(SC[C@H](N)C(=O)O)(c2ccccc2)c2ccccc2)cc1 | 1950 | 1680 | 680 | 2.5 | 1100 | < 50 | 630 | 37.6 | 19.3 | 85.9 | 1760 | 710 |  |  | 
COc1ccc(C(SC[C@H](N)C(=O)O)(c2ccccc2)c2ccccc2)cc1 | 1660 | 540 | 220 |  | 2050 |  | 80 | 6.91 |  |  | 1650 | 240 |  |  | 
NC(CSC(c1ccccc1)(c1ccccc1)c1ccc(C(=O)O)cc1)C(=O)O (stereo not given) |  |  |  |  |  | 2540 |  |  |  | 14100 |  |  |  |  | 
